The target of experiment [1] is T1, DNA topoisomerase 1 (Homo sapiens) (UniProt P11387).
T1 sequence (whole entry): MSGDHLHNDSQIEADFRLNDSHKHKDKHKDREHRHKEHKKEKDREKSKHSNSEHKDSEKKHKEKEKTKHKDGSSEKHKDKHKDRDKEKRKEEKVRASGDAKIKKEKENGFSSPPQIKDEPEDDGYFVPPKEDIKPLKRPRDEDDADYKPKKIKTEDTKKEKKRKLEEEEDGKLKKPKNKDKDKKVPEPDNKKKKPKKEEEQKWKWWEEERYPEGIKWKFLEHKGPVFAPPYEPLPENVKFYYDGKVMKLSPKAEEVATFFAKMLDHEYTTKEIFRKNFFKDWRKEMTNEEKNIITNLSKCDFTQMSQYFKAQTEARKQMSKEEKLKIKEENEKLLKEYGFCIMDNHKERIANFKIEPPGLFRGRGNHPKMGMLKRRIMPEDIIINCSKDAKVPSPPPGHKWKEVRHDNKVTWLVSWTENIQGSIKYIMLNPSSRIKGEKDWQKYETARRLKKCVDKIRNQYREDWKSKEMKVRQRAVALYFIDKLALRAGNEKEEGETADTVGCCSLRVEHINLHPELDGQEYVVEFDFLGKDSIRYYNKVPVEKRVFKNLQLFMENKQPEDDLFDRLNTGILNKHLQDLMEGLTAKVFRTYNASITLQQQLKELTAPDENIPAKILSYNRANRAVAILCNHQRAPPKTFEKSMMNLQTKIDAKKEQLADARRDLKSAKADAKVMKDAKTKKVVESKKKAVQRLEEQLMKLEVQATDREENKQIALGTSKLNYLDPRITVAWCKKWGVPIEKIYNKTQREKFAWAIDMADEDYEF
Description: Inhibition of recombinant human DNA topoisomerase-1 assessed as relaxation of supercoiled DNA pBR322 at 100 uM after 30 mins by agarose gel electrophoresis relative to control. A digest of the protocol: (§1)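 Relaxation assay with 100 ng pBR322 plasmid DNA and 1 unit recombinant human topo I. Buffer was 10 mM Tris–HCl pH 7.9, 150 mM NaCl, 0.1% BSA, 1 mM spermidine and 5% glycerol, incubated 37 °C for 30 min with or without compound. Products were run on a 1% agarose gel in TAE at 15 V for 7 h and stained with ethidium bromide (0.5 µg/mL) for 30 min.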

Experiment [2] concerns the target T1, DNA topoisomerase 1 (Homo sapiens). Description: Inhibition of recombinant human DNA topoisomerase-1 assessed as relaxation of supercoiled DNA pBR322 at 20 uM after 30 mins by agarose gel electrophoresis relative to control. A digest of the protocol:
as §1

The target of experiment [3] is DNA topoisomerase 2-alpha (Homo sapiens) (UniProt P11388). Nature of the experiment: Inhibition of recombinant human DNA topoisomerase-2alpha using supercoiled pBR322 plasmid DNA as substrate at 100 uM after 30 mins by agarose gel electrophoresis relative to control. A digest of the protocol:
(§2)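 200 ng supercoiled pBR322 with 1 unit human topo II, incubated 30 min at 30 °C with or without compound in 10 mM Tris–HCl pH 7.9, 50 mM NaCl, 5 mM MgCl2, 1 mM EDTA, 1 mM ATP and 15 µg/mL BSA. Reaction was stopped with 7 mM EDTA and run on 1% agarose in TAE at 25 V. Gel was stained with ethidium bromide, visualized under UV, and supercoiled DNA quantitated densitometrically.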

A further experiment relates to DU-145. Nature of the experiment: Cytotoxicity against human DU145 cells measured on day 4 by CCK8 assay. In kind it is functional, cell-based. The note with it: DU-145, 96 h. Summed up:
(§3)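 Cells seeded at […], grown overnight in medium with 10% FBS at 37 °C under 5% CO2. On day 2 they were serum-starved 4 h, then exposed to graded compound concentrations. On day 4 CCK-8 was added for a further 4 h and absorbance read at 450 nm. IC50 came from a four-parameter logistic fit, mean ± SD of three experiments in triplicate.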
(In general: Tetrazolium dyes change colour on reduction, which living cells bring about.)

Another experiment concerns HCT-15. Description: Cytotoxicity against human HCT15 cells measured on day 4 by CCK8 assay. In kind it is functional, cell-based. Conditions: HCT-15, 96 h. A digest of the protocol:
as §3

The next experiment concerns T47D. Nature of the experiment: Cytotoxicity against human T47D cells measured on day 4 by CCK8 assay. In kind it is functional, cell-based. Conditions: 96 h. A digest of the protocol: as §3
A further experiment deals with HeLa. Description: Cytotoxicity against human HeLa cells measured on day 4 by CCK8 assay. In kind it is functional, cell-based. Conditions: 96 h. A digest of the protocol: as §3
Experiment [4] addresses DNA topoisomerase 2-alpha (Homo sapiens) (UniProt P11388). Nature of the experiment: Inhibition of recombinant human DNA topoisomerase-2alpha using supercoiled pBR322 plasmid DNA as substrate at 20 uM after 30 mins by agarose gel electrophoresis relative to control. Summed up:
as §2

The results in this text go back to ChEMBL document CHEMBL3585276, “Topoisomerase I and II inhibitory activity, cytotoxicity, and structure-activity relationship study of dihydroxylated 2,6-diphenyl-4-aryl pyridines” (Bioorg Med Chem, 2015).

The structures appear in SMILES notation.

Sequence of DNA topoisomerase 2-alpha (Homo sapiens) (P11388 whole entry): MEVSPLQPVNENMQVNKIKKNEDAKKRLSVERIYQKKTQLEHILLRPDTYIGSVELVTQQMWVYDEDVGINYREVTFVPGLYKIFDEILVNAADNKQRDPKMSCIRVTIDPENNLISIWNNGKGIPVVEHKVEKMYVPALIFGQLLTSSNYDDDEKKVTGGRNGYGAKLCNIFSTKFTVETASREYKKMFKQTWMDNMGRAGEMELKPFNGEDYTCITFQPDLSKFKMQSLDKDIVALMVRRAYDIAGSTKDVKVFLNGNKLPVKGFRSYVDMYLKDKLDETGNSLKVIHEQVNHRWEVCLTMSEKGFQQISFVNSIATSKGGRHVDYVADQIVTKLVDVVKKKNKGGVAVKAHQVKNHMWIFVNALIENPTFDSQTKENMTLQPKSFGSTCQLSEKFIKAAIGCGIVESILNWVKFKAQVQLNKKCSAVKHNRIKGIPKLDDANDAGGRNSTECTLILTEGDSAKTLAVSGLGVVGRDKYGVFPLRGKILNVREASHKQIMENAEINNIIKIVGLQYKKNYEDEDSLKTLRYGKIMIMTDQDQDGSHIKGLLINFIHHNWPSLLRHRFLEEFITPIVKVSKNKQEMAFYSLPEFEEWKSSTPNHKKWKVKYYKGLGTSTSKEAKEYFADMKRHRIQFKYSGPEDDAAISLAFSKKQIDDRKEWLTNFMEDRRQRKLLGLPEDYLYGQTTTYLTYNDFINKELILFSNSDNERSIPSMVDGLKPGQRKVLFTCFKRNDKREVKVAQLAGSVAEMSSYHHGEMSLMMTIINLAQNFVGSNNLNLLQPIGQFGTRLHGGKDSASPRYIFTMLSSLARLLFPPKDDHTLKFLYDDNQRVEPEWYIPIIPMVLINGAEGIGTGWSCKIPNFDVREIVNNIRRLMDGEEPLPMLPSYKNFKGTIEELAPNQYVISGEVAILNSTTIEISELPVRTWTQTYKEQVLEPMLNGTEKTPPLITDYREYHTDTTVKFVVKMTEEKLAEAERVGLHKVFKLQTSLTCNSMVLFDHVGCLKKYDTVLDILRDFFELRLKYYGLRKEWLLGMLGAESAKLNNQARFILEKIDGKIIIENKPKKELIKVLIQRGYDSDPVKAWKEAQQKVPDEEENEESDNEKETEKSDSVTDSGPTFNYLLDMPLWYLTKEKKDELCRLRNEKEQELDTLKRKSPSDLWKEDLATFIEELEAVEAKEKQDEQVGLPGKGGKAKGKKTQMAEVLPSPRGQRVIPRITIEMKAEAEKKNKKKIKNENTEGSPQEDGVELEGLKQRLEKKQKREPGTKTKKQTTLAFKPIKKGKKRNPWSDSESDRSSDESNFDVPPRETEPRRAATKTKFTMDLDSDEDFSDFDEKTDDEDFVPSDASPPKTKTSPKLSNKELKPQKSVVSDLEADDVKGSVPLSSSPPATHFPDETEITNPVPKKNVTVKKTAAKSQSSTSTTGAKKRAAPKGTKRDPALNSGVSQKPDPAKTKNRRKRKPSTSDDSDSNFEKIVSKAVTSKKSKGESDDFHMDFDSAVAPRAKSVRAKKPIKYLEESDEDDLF

A word on the inhibition: it is the share of the control response that was lost under treatment. By IC50 is commonly meant the point on the concentration scale where inhibition reaches its midpoint. With `Oc1cccc(-c2cc(-c3cccnc3)cc(-c3cccc(O)c3)n2)c1`, the inhibition in experiment [1] worked out at 2.1%; in experiment [2] it was 1.9%; in experiment [3] it was 11.2%. In addition, the IC50 with DU-145, in the experiment on HCT-15, in the experiment with T47D and in the experiment on HeLa was > 50 µM each time.

With `Oc1ccccc1-c1cc(-c2ccco2)cc(-c2ccccc2O)n1`, the inhibition is 89.1% in experiment [1], 0.2% in experiment [2], 52.2% in experiment [3] and 13.3% in experiment [4]. Besides, the IC50 with DU-145, in the experiment with HCT-15, with T47D and with HeLa was > 50 µM throughout.

As to `Oc1ccc(-c2cc(-c3ccsc3)cc(-c3ccc(O)cc3)n2)cc1`, the inhibition stood at 61.7% in experiment [1], 7.5% in experiment [2], 81.2% in experiment [3] and 57.9% in experiment [4]. Also, the IC50 is 2.06 µM in the experiment on DU-145, 1.04 µM with HCT-15, 1.77 µM with T47D and 4.37 µM with HeLa.

With `Oc1ccccc1-c1cc(-c2cccnc2)cc(-c2ccccc2O)n1`, the inhibition was determined as 66.4% in experiment [1], 0% in experiment [2] and 5.2% in experiment [3]. In addition, the IC50 in the experiment with DU-145, in the experiment on HCT-15, with T47D and in the experiment with HeLa was > 50 µM throughout.

On to `Oc1ccc(-c2cc(-c3ccoc3)cc(-c3ccccc3O)n2)cc1`, for which the inhibition in experiment [1] was 30.1%; in experiment [2], 3.9%; in experiment [3], 69.3%; in experiment [4], 12.8%. Also, the IC50 in the experiment with DU-145 was 28 µM; in the experiment with HCT-15, > 50 µM; with T47D, > 50 µM; in the experiment on HeLa, > 50 µM.

Regarding `Oc1cccc(-c2cc(-c3ccsc3)cc(-c3cccc(O)c3)n2)c1`, the inhibition is 59.2% in experiment [1], 4.5% in experiment [2], 88.1% in experiment [3] and 23% in experiment [4]. Moreover, the IC50 worked out at 1.31 µM in the experiment with DU-145, 1.63 µM in the experiment with HCT-15, 1.51 µM in the experiment with T47D and 16.6 µM in the experiment with HeLa.

For `Oc1cccc(-c2cc(-c3cccs3)cc(-c3ccccc3O)n2)c1`, the inhibition in experiment [1] came to 83.2%; in experiment [2], 1.5%; in experiment [3] it was 78.1%; in experiment [4], 12.1%. Moreover, the IC50 with DU-145 is 9.3 µM; in the experiment with HCT-15 it was > 50 µM; in the experiment with T47D, > 50 µM; with HeLa, > 50 µM.

`Oc1ccc(-c2cc(-c3cccnc3)cc(-c3ccc(O)cc3)n2)cc1`: the inhibition in experiment [1] was 8.7%; in experiment [2], 5%; in experiment [3] it was 65.8%; in experiment [4] it was 25.7%. Besides, the IC50 is 0.24 µM in the experiment on DU-145, 0.84 µM in the experiment with HCT-15, 2.03 µM in the experiment on T47D and 0.6 µM in the experiment with HeLa.

With `Oc1ccc(-c2cc(-c3ccco3)cc(-c3cccc(O)c3)n2)cc1`, the inhibition turned out to be 100% in experiment [1], 1.5% in experiment [2], 92.8% in experiment [3] and 21.8% in experiment [4]. Moreover, the IC50 in the experiment on DU-145 was 2.07 µM; in the experiment with HCT-15, 0.84 µM; in the experiment on T47D, 1.28 µM; with HeLa, 5.17 µM.

As to `Oc1ccc(-c2cc(-c3cccnc3)cc(-c3ccccc3O)n2)cc1`, the inhibition was 1.5% in experiment [1], 0% in experiment [2] and 8.3% in experiment [3]. Besides, the IC50 with DU-145, in the experiment on HCT-15, in the experiment on T47D and in the experiment with HeLa was > 50 µM in each case.

On to `Oc1ccc(-c2cc(-c3ccco3)cc(-c3ccccc3O)n2)cc1`, for which the inhibition in experiment [1] worked out at 83%; in experiment [2], 0%; in experiment [3], 84.8%; in experiment [4], 13.6%. Moreover, the IC50 in the experiment on DU-145, with HCT-15, in the experiment with T47D and in the experiment with HeLa was > 50 µM each time.

As for `Oc1ccccc1-c1cc(-c2cccs2)cc(-c2ccccc2O)n1`, the inhibition in experiment [1] was determined as 77.2%; in experiment [2], 0.2%; in experiment [3] it was 55.9%; in experiment [4], 10.8%. The IC50 in the experiment with DU-145, in the experiment with HCT-15, in the experiment on T47D and in the experiment with HeLa was > 50 µM each time.

With `Oc1ccc(-c2cc(-c3ccoc3)cc(-c3ccc(O)cc3)n2)cc1`, the inhibition in experiment [1] was determined as 74.9%; in experiment [2], 0%; in experiment [3], 12%. Further, the IC50 in the experiment with DU-145 was 3.44 µM; in the experiment on HCT-15 it was 1.53 µM; in the experiment on T47D, 3.46 µM; with HeLa, 3.42 µM.

`Oc1cccc(-c2cc(-c3ccccn3)cc(-c3ccccc3O)n2)c1`: the inhibition in experiment [1] amounted to 35.4%; in experiment [2], 0.1%; in experiment [3], 62.5%; in experiment [4], 1.5%. Further, the IC50 in the experiment with DU-145 is 17.1 µM; in the experiment with HCT-15, > 50 µM; with T47D, 2.56 µM; with HeLa, 2.02 µM.

Take `Oc1ccc(-c2cc(-c3cccnc3)cc(-c3cccc(O)c3)n2)cc1`: the values for the inhibition in experiment [1], in experiment [2] and in experiment [3] were 5.9%, 2.8% and 14.8%, respectively. Besides, the IC50 with DU-145 was 6.39 µM; in the experiment on HCT-15 it was > 50 µM; with T47D, > 50 µM; in the experiment with HeLa, > 50 µM.

Consider `Oc1cccc(-c2cc(-c3cccs3)cc(-c3cccc(O)c3)n2)c1`, for which the inhibition came out at 91.7% in experiment [1], 0% in experiment [2], 78.3% in experiment [3] and 22.3% in experiment [4]. In addition, the IC50 amounted to 1.63 µM in the experiment with DU-145, 3.48 µM in the experiment with HCT-15, 0.77 µM in the experiment on T47D and 1.69 µM with HeLa.

Consider `Oc1cccc(-c2cc(-c3ccco3)cc(-c3cccc(O)c3)n2)c1`, for which the inhibition in experiment [1] worked out at 97.8%; in experiment [2], 0%; in experiment [3] it was 88.2%; in experiment [4], 20.6%. The IC50 in the experiment on DU-145 is 2.15 µM; with HCT-15 it was 1.89 µM; with T47D, 3.52 µM; with HeLa, 5.99 µM.

Regarding `Oc1cccc(-c2cc(-c3ccoc3)cc(-c3cccc(O)c3)n2)c1`, the inhibition is 44.2% in experiment [1], 2% in experiment [2] and 7.3% in experiment [3]. Moreover, the IC50 with DU-145 is 1.65 µM; with HCT-15, 1.02 µM; in the experiment on T47D it was 2.59 µM; in the experiment on HeLa it was 4.63 µM.

Turning to `Oc1ccc(-c2cc(-c3ccco3)cc(-c3ccc(O)cc3)n2)cc1`, the inhibition in experiment [1] was 100%; in experiment [2] it was 0%; in experiment [3], 92.3%; in experiment [4], 48.4%. In addition, the IC50 in the experiment on DU-145 was > 50 µM; with HCT-15 it was 14 µM; with T47D it was 21.1 µM; in the experiment on HeLa, > 50 µM.

`Oc1ccccc1-c1cc(-c2ccsc2)cc(-c2ccccc2O)n1`: the inhibition was 0% in experiment [1], 84.5% in experiment [3] and 4.7% in experiment [4]. Further, the IC50 in the experiment on DU-145, in the experiment on HCT-15, in the experiment on T47D and in the experiment with HeLa was > 50 µM each time.
